Compound activity: PubChem, several laboratories
Arbovirus inh – antivirals against arbovirus infection; arbovirus infection cell-based antiviral screen; inhibition, % at 10 µM; 200,000 tested, 0.37% active; in the data active = inhibition above about 30%
RAM inhibit – blocks the yeast RAM network | 190,000 tested, 1.8% active | AID 868 | S. cerevisiae dse1pr::URA3 reporter, 5-FOA growth OD615, 2 d; analog-sensitive cbk1-as2 kinase mutant strain | inhibition, % at 50 µM;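 active = inhibition above a set limit, 3 SD over mean compound inhibition, cut at about 8.4% in these data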;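 also: inhibition rescues growth on 5-FOA so higher OD means more RAM inhibition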
ABCB1 block – inhibitors of human ABCB1 transporter, ABCG2 counter-screen. P08183. CCRF-Adr cells, JC-1 efflux, flow cytometry. inhibition, % at 6.6 µM. 190,000 tested, 0.067% active. AID 1326; in the data active = inhibition above about 40%;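 also: higher value means more JC-1 retained so stronger ABCB1 efflux block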
ABCG2 block – human ABCG2 inhibition, ABCB1 as counter-screen. Q9UNQ0. IgMXP3 cells, JC-1 efflux, flow cytometry. inhibition, % at 6.6 µM. 190,000 tested, 0.1% active. AID 1325;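 active = inhibition above 80%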
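test system = two drug-resistant human cell lines, ABCG2 and ABCB1 | amount = 3 million cells/mL final, two lines in 1:1 ratio | reagent = JC-1 transporter substrate | doses = one concentration, 6.6 µM final | incubation = 10 min at 25 °C | signal = flow cytometric JC-1 green MFI at 530 nm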
RAM 5-FOA – RAM network inhibition, efflux-deficient strain | shares compounds with RAM inhibit | S. cerevisiae efflux-deficient reporter strain, 5-FOA growth OD615, 2 days | max inhibition, % | 1,200 tested, under 10 active; call rule not given here
Each line names hits and unclear results; the compound was inactive in the other large screens (follow-up assays come after a bar, where shown). Sampled rows, rich in hits. Any-hit rate of the full collection: about 2.3%.

O=C(NCc1nc(-c2ccccc2)no1)c1ccc(Br)o1	none
CCCCN1C(=O)C2(NNc3ccccc3O2)c2ccccc21 (stereo not drawn)	RAM inhibit 15 | RAM 5-FOA inactive
CC(C)C[C@@H](CN(C)N=O)N(C[C@H](Cc1ccccc1)N(CCc1ccccc1)N=O)N=O	RAM inhibit 20 | RAM 5-FOA inactive
O=C(OC(C(=O)Nc1cccc(C(F)(F)F)c1)c1ccccc1)C1CCCCC1 (stereo not drawn)	RAM inhibit 14 | RAM 5-FOA inactive
CCCCCNC(=O)c1c[nH]c2ccc(S(=O)(=O)N3CCC4(CC3)OCCO4)cc2c1=O	none
COc1ccccc1Nc1ccc(C(=O)NCc2cccs2)cn1	none
CCOC(=O)CSc1nc2ccccc2c(=O)n1C1CCCC1	RAM inhibit 13 | RAM 5-FOA inactive
CC1CCCC(NC(=O)COC(=O)CSc2ccc3ccccc3c2)C1C (stereo not drawn)	RAM inhibit 12 | RAM 5-FOA inactive
Cc1ccc(NC(=O)COC(=O)CN2C(=O)NC3(CCCC3)C2=O)cc1S(=O)(=O)N(C)C	none
Cn1nc(C(F)(F)F)c(/C=N/OC(=O)c2ccccc2)c1SCc1ccccc1Cl	RAM inhibit 12 | RAM 5-FOA inactive
O=C(CCCSc1nc2ccccc2[nH]1)Nc1nnc(-c2ccccc2)o1	RAM inhibit 14 | RAM 5-FOA inactive
Cc1cc(S(=O)(=O)N(Cc2cccs2)Cc2ccccc2F)ccc1-n1cnnn1	RAM inhibit 13 | RAM 5-FOA inactive
Cc1ccc(-c2noc(CCC(=O)N3CCN(c4cccc(C(F)(F)F)c4)CC3)n2)cc1	RAM inhibit 12 | RAM 5-FOA inactive
CCCCNC(=O)c1onc(CSc2cccc(F)c2)c1C(=O)O	none
Nc1nc(Cl)cc(N2CCC(c3cc(-c4ccc(Cl)cc4Cl)n[nH]3)CC2)n1	none
COc1cccc(C2C(C(=O)NCc3ccccc3)=C(C)Nc3ncnn32)c1 (stereo not drawn)	none
CCOC(=O)c1sc(-c2ccc(OC)cc2)cc1NC(C)=O	RAM inhibit 18 | RAM 5-FOA inactive
O=c1ccc(/C=C/c2ccccc2)nn1Cc1ccc(Cl)cc1Cl	RAM inhibit 13 (no result: ABCB1 block, ABCG2 block) | RAM 5-FOA inactive
O=C(CN1CCN(S(=O)(=O)c2ccc(Br)cc2)CC1)N/N=C/c1cccnc1	none
O=C(COC(=O)CC(c1ccccc1)c1ccccc1)Nc1ccc(F)c(F)c1	RAM inhibit 12 | RAM 5-FOA inactive
CC(=O)c1ccc(NC(=O)CNCC(c2ccccc2)N(C)C)cc1 (stereo not drawn)	none
Cc1ccc(Cc2nnc3n(-c4cccc(C)c4)nc(C(=O)c4ccccc4)n3c2=O)cc1	RAM inhibit 15 | RAM 5-FOA inactive
Cc1ccc(S(=O)(=O)c2c(C)cc(C)nc2Oc2cccc(C(F)(F)F)c2)cc1	RAM inhibit 14 | RAM 5-FOA inactive
Cc1cccc(NC(=O)c2ccc(Cl)c(NC(=O)c3ccncc3)c2)c1C	none
CC(C)CNC(=O)COC(=O)CCC(=O)c1cccs1	none
Brc1ccc(-c2csc(N3CCc4ccccc4C3)n2)cc1	RAM inhibit 15 | RAM 5-FOA inactive
COC(=O)c1ccc(/C=C/C(=O)c2cccc(OC)c2)cc1	none
S=C(NCCc1ccccc1)N/N=C/c1ccccc1Cl	none
CCOC(=O)C1=C(N)OC2=C(C(=O)CC(C)(C)C2)C1c1ccc(C)s1 (stereo not drawn)	RAM inhibit 17 | RAM 5-FOA inactive
CCCc1cc(=O)[nH]c(SCC(=O)c2cc(C)n(-c3cc(C)on3)c2C)n1	none
COc1ccccc1C1(CCNS(=O)(=O)c2ccc(C)cc2)CCOC(C(C)C)C1 (stereo not drawn)	RAM inhibit 13 | RAM 5-FOA inactive
Cn1c2ccccc2c2c(C(=O)NCC3CCCO3)cn(C3CCCC3)c(=O)c21 (stereo not drawn)	none
COc1ccc(N=C2S/C(=C\c3ccc(C)s3)C(=O)N2CC(C)C)cc1	RAM inhibit 15 | RAM 5-FOA inactive
COc1ccc(C2C=C(c3ccc(Cl)cc3)Nc3nc(NC(C)=O)nn32)cc1 (stereo not drawn)	none
COc1cc(NC(=O)c2ccc3c(c2)OCO3)c2ncccc2c1	RAM inhibit 12 | RAM 5-FOA inactive
CC(C)CNC(=O)c1ccccc1NC(=O)c1ccc(CSc2ccccc2)cc1	RAM inhibit 18 | RAM 5-FOA inactive
COc1ccc(-c2cc(=O)c3cc(OC)ccc3o2)cc1	none
CCOc1ccc2c(C)cc(=O)oc2c1OCC	none
Cc1cc(C(=O)CCl)c(C)n1CCc1ccc(Cl)cc1	RAM inhibit 13 | RAM 5-FOA inactive
CCCc1nc2ccc(NC(=O)NCCC(=O)OCC)cc2c(=O)n1Cc1ccc(Cl)cc1	none
CCCCN(CC(=O)NCc1ccc(Cl)cc1)S(=O)(=O)c1ccc2c(c1)OCCO2	RAM inhibit 13 | RAM 5-FOA inactive
Cc1ccc(NC(=O)CCSc2nnnn2-c2ccc3c(c2)OCO3)cc1C	RAM inhibit 12 | RAM 5-FOA inactive
Nc1nc2ccccc2n1/N=C/c1cccnc1	none
COC(=O)c1nn(-c2cccc(C)c2)c2nnc(Cc3ccc(C)cc3)c(=O)n12	none
CCCc1cc(C(=O)OC)c(NC(=O)c2cc(C)on2)s1	RAM inhibit 12 | RAM 5-FOA inactive
Cn1cnnc1SC1c2cccc3cccc(c23)C1NS(=O)(=O)c1ccccc1 (stereo not drawn)	none
C/C(=N\OC(=O)c1ccc(OC(C)C)cc1)c1ccc(C)c(C)c1	RAM inhibit 12 | RAM 5-FOA inactive
CNC(=S)N1N=C(c2ccc(C)cc2)CC1c1ccc(Br)cc1 (stereo not drawn)	RAM inhibit 21 | RAM 5-FOA inactive
Cn1cnnc1SC1c2cccc3cccc(c23)C1NS(=O)(=O)c1ccc(Cl)cc1 (stereo not drawn)	RAM inhibit 12 | RAM 5-FOA inactive
COC(=O)c1cc(C(C)=O)n2ccccc12	none
CSc1ncccc1C(=O)OCC(=O)Nc1cc(C(F)(F)F)ccc1N1CCOCC1	none
COc1ccc(N2CCN(C(=O)CCNS(=O)(=O)c3cccs3)CC2)cc1	none
Nc1[nH]n(-c2ccccc2)c(=O)c1N=Nc1ccc2c(c1)OCCO2	none
O=C(COC(=O)CCc1c[nH]c2ccccc12)NC(c1ccccc1)c1ccccc1	RAM inhibit 17 | RAM 5-FOA inactive
Cc1cc(CSc2ccccc2)ccc1NC(=O)c1ccc(Br)cc1	none
Clc1cccc(CSc2ccc(-c3cccnc3)nn2)c1	none
CCOc1cc(/C=N/NC(=O)c2ccncc2)cc(Cl)c1OS(C)(=O)=O	none
CC(C)CCOc1ncnc2c1sc1nc3c(cc12)CSC(C)(C)C3	RAM inhibit 13 | RAM 5-FOA inactive
COc1cccc(-c2cc(C(=O)Nc3nc4ccccc4s3)c3ccccc3n2)c1	none
COc1ccc(N(CC(=O)NCc2ccc(C)cc2)S(=O)(=O)c2c(C)nn(C)c2C)cc1	RAM inhibit 15 | RAM 5-FOA inactive
CN(Cc1cc(-c2ccccc2)on1)C(=O)c1cc(COc2c(F)cccc2F)on1	RAM inhibit 21 | RAM 5-FOA inactive
